Assay results as given in paper PMC3447998 (Biochemistry, 2012).
“Also recorded” adds a separate entry of the source. Where a SMILES comes first, the peptide text is derived from it. Where no end group is shown, it is not given here. The star is where a group is joined. X2 = C[N+](C)(C)[C@@H](CO)C(=O)*; X1 = C[N+]1(C)CCC[C@H]1C(=O)*

Experiments:
[1] = molecular target: T1, recombinant human NRMT (Homo sapiens, UniProt Q9BV86); test: Isothermal titration calorimetry; format: binding; details: 25°C, pH 8.0; for binding to recombinant human NRMT (in words): 10 residue RCC1 N-terminal peptides
T1 sequence (Q9BV86 1-223): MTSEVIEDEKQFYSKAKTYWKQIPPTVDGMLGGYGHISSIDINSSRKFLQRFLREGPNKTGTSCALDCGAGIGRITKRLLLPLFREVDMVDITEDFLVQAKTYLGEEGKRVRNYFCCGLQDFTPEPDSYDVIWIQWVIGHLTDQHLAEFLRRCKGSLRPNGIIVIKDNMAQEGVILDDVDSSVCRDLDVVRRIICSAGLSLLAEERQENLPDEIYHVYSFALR
In short: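 Recombinant NRMT was dialyzed overnight at 4°C against 50 mM Tris, 50 mM potassium acetate, pH 8.0. Ten-residue RCC1 N-terminal peptides, unmodified or N-methylated, were dissolved in the same buffer. At 25°C, 100 µM enzyme was titrated with 800–1000 µM peptide, and binding curves were fitted.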

[2] = system: endogenous NRMT (293LT cells); test: Co-precipitation of endogenous NRMT with FLAG-tagged substrate proteins; format: binding; details: C-terminally FLAG-tagged protein expressed in 293LT cells
In short: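 C-terminally FLAG-tagged RCC1 or VRK2 expressed in 293LT cells, immunoprecipitated with anti-FLAG, and run on 10% polyacrylamide gel with Coomassie staining. On-bead material washed 3× with 100 mM ammonium bicarbonate (pH 8.0), then reduced, carbamidomethylated and digested with endoproteinase Glu-C (enzyme:protein 1:20). Peptides acidified to pH 3.5 and analysed by nano-LC-MS on C18 capillary columns.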

[3] = system: recombinant NRMT (SPK-RCC1 substrate); test: In vitro product inhibition assay, SPK-RCC1 substrate; format: biochemical; details: increasing concentrations of product peptide; n=2
In short: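 Recombinant NRMT methylated RCC1 protein substrates bearing SPK or PPK N-termini in vitro. Increasing concentrations of N-trimethylated SPK or N-dimethylated PPK RCC1 product peptides were present. The read-out was N-terminal methylation of the substrate protein, normalized to the lowest product-peptide condition.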

[4] = system: N-terminus of protein; details: yeast and mammals; ref [24],[25]; cited from earlier work

SPQRIAKRRS
binding to recombinant human NRMT (in words) [1]: very low affinity binding (in mM range, data not shown)

VRK2-FLAG: FLAG-tagged VRK2, possesses a P-P-K motif
capture / co-precipitation of endogenous NRMT (in words) [2]: efficiently captured endogenous NRMT | capture / co-precipitation of endogenous NRMT (in words) ([2]; listed as VRK2): captured more NRMT than the RCC1; also recorded: NRMT is co-precipitated

PPQRIAKRRS
binding to recombinant human NRMT (in words) [1]: very low affinity binding (in mM range, data not shown)

CC[C@H](C)[C@H](NC(=O)[C@H](CCCNC(=N)N)NC(=O)[C@H](CCCCN)NC(=O)[C@@H]1CCCN1C(=O)[C@@H]1CCC[N+]1(C)C)C(=O)N[C@@H](C)C(=O)N[C@@H](CCCCN)C(=O)N[C@@H](CCCNC(=N)N)C(=O)N[C@@H](CCCNC(=N)N)C(=O)N[C@@H](CO)C(=O)O [me2PPKRIAKRRS] (X1-PKRIAKRRS-OH; C-terminus assumed)
concentration of efficient inhibition of N-terminal methylation of SPK-RCC1 [3]: 1.3 µM | binding to recombinant human NRMT (in words) [1]: bound to recombinant human NRMT with high affinity

CC[C@H](C)[C@H](NC(=O)[C@H](CCCNC(=N)N)NC(=O)[C@H](CCCCN)NC(=O)[C@@H]1CCCN1C(=O)[C@H](CO)[N+](C)(C)C)C(=O)N[C@@H](C)C(=O)N[C@@H](CCCCN)C(=O)N[C@@H](CCCNC(=N)N)C(=O)N[C@@H](CCCNC(=N)N)C(=O)N[C@@H](CO)C(=O)O [me3SPKRIAKRRS] (X2-PKRIAKRRS-OH; C-terminus assumed)
concentration of efficient inhibition of N-terminal methylation of SPK-RCC1 [3]: 1.3 µM | binding to recombinant human NRMT (in words) [1]: bound to recombinant human NRMT with high affinity

PPKRIAKRRS [PPKRIAKRRS]
Kd ([1]; Kd, bi-phasic titration curve, second phase): 0.136 µM

PWP1: protein with MNR-N-terminus
N-terminal acetylation reported (in words) [4]: reported to be N-terminally acetylated
